The values below come from ChEMBL document CHEMBL5136968, “Posttranslational modifications of α-conotoxins: sulfotyrosine and C-terminal amidation stabilise structures and increase acetylcholine receptor binding” (RSC Med Chem, 2021).

Each structure is given as a SMILES string. Positions of bridges follow the written chain, without caps; N, C: chain ends. Non-standard residues stand in square brackets, D forms with d. Residues, ends and D or L forms follow the SMILES beside them. sY = N[C@@H](Cc1ccc(OS(=O)(=O)O)cc1)C(=O)O

As a reminder, the pKi is the negative decadic logarithm of the Ki, by convention in mol/L. The term Ki denotes a dissociation constant, usually derived from enzyme kinetics or from competition with a known ligand. The term IC50 denotes the concentration at which inhibition is half-maximal.

The nature of assay [1]: Displacement of [3H]-epibatidine from Aplysia californica Acetylcholine-binding protein measured after 1 hr by liquid scintillation counter. An outline of the steps: (§1)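 Recombinant AChBP expressed in E. coli (IPTG induction, 16 °C), coated onto wells at 1 ng μL−1. Incubated 1 h at 4 °C with [3H]-epibatidine (1 nM final) and increasing peptide in PBS with 0.05% BSA. Unbound ligand washed off; bound radioactivity counted by liquid scintillation. One-site competition fit gives Ki. Triplicate, three independent experiments; pKi as mean with 95% CI.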
Background: Loss of bound radioactivity is the signal in a displacement assay; it reports binding, not function.

The target in assay [2] is Acetylcholine-binding protein (Lymnaea stagnalis, UniProt P58154). The assay can be described thus: Displacement of [3H]-epibatidine from Lymnaea stagnalis Acetylcholine-binding protein measured after 1 hr by liquid scintillation counter. An outline of the steps: as §1
The target in assay [3] is Neuronal acetylcholine receptor; alpha3/beta4 (Homo sapiens, UniProt P30926+P32297). Briefly: Antagonist activity at human alpha3beta4 nAChR in SH-SY5Y cells assessed as inhibition of calcium flux by FLIPR assay. The format is cell-based. An outline of the steps: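 SH-SY5Y cells (endogenous α3β4), grown in RPMI with 15% FBS, plated 100 000/well and cultured 48 h. Loaded with calcium 4 dye for 30 min at 37 °C. Peptides in PSS (pH 7.4) added 10 min before nicotine 30 μM. Fluorescence read at 470–495 nm excitation, 515–575 nm emission, every 1 s. Normalised to maximal nicotine response; four-parameter Hill fit; pIC50. Triplicate, three independent experiments.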
(Calcium assays in cells follow changes in intracellular calcium, usually with a dye or a luminescent sensor.)

Sequence of Neuronal acetylcholine receptor; alpha3/beta4 (P30926 whole entry): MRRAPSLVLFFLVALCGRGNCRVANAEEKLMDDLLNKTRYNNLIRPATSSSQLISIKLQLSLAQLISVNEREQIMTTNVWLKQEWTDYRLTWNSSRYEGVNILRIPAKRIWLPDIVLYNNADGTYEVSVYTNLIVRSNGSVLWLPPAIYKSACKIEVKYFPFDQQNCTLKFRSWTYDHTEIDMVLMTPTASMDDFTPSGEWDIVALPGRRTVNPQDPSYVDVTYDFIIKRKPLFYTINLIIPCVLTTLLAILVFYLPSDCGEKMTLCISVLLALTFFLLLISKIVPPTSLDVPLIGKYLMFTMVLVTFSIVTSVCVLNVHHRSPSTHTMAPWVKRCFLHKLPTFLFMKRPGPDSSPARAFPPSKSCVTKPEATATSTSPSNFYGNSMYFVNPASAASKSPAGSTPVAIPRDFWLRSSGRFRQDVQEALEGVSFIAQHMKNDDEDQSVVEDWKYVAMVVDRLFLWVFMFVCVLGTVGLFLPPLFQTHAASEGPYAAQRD
Sequence of Neuronal acetylcholine receptor; alpha3/beta4 (P32297 whole entry): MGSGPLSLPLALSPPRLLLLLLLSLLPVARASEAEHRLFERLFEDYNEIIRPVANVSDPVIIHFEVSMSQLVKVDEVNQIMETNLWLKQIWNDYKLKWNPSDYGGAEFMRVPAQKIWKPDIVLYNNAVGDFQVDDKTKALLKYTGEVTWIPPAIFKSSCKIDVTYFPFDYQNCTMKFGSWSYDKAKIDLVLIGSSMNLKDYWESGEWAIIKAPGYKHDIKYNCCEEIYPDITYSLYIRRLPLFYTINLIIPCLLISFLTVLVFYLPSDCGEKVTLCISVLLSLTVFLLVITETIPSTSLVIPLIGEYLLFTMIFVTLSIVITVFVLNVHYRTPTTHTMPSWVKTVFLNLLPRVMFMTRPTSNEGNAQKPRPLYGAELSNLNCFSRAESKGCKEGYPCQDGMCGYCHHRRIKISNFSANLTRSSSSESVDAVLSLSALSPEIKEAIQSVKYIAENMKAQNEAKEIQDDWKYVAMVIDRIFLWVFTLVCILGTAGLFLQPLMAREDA
Sequence of Acetylcholine-binding protein (P58154 whole entry): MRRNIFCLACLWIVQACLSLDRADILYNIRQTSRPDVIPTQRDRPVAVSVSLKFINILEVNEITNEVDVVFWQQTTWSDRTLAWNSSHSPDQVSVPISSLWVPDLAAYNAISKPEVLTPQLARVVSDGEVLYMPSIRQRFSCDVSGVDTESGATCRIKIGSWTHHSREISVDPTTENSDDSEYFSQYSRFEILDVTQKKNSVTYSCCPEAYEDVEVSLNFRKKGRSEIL

For `C[C@@H]1NC(=O)[C@H](C)NC(=O)[C@@H]2CSSC[C@H](NC(=O)CNC(=O)CN)C(=O)N[C@@H](CSSC[C@@H](C(N)=O)NC(=O)[C@H](Cc3ccc(OS(=O)(=O)O)cc3)NC(=O)[C@H](CC(=O)O)NC(=O)[C@H](CCC(N)=O)NC(=O)[C@H](CC(N)=O)NC(=O)[C@H](CC(N)=O)NC1=O)C(=O)N[C@@H](CO)C(=O)N[C@@H](Cc1cnc[nH]1)C(=O)N1CCC[C@H]1C(=O)N[C@@H](C)C(=O)N2`, the pKi in assay [1] is listed as 9.4. In assay [2], this compound had a Ki of 5.37 µM.

Consider `C[C@@H]1NC(=O)[C@H](C)NC(=O)[C@@H]2CSSC[C@H](NC(=O)CNC(=O)CN)C(=O)N[C@@H](CSSC[C@@H](C(=O)O)NC(=O)[C@H](Cc3ccc(O)cc3)NC(=O)[C@H](CC(=O)O)NC(=O)[C@H](CCC(N)=O)NC(=O)[C@H](CC(N)=O)NC(=O)[C@H](CC(N)=O)NC1=O)C(=O)N[C@@H](CO)C(=O)N[C@@H](Cc1cnc[nH]1)C(=O)N1CCC[C@H]1C(=O)N[C@@H](C)C(=O)N2`, for which, in assay [1], the negative logarithm of the Ki (pKi) is 8. In addition, the Ki in assay [2] was greater than 100 µM.

`C[C@@H]1NC(=O)[C@H](C)NC(=O)[C@@H]2CSSC[C@H](NC(=O)CNC(=O)CN)C(=O)N[C@@H](CSSC[C@@H](C(N)=O)NC(=O)[C@H](Cc3ccc(O)cc3)NC(=O)[C@H](CC(=O)O)NC(=O)[C@H](CCC(N)=O)NC(=O)[C@H](CC(N)=O)NC(=O)[C@H](CC(N)=O)NC1=O)C(=O)N[C@@H](CO)C(=O)N[C@@H](Cc1cnc[nH]1)C(=O)N1CCC[C@H]1C(=O)N[C@@H](C)C(=O)N2` yielded a pKi in assay [1] of 8.96. The inhibitory constant (Ki) in assay [2] was 24.5 µM.

In turn, `C[C@@H]1NC(=O)[C@H](C)NC(=O)[C@@H]2CSSC[C@H](NC(=O)CNC(=O)CN)C(=O)N[C@@H](CSSC[C@@H](C(=O)O)NC(=O)[C@H](Cc3ccc(OS(=O)(=O)O)cc3)NC(=O)[C@H](CC(=O)O)NC(=O)[C@H](CCC(N)=O)NC(=O)[C@H](CC(N)=O)NC(=O)[C@H](CC(N)=O)NC1=O)C(=O)N[C@@H](CO)C(=O)N[C@@H](Cc1cnc[nH]1)C(=O)N1CCC[C@H]1C(=O)N[C@@H](C)C(=O)N2` had a negative-log Ki (pKi) in assay [1] of 8.66. The same compound showed an inhibitory constant (Ki) in assay [2] greater than 100 µM.

Regarding `CSCC[C@@H]1NC(=O)[C@H](CC(N)=O)NC(=O)[C@@H]2CSSC[C@H](NC(=O)CN)C(=O)N[C@@H](CSSC[C@@H](C(N)=O)NC(=O)[C@H](Cc3ccc(O)cc3)NC(=O)[C@H](CC(=O)O)NC(=O)[C@@H]3CCCN3C(=O)[C@H](CC(N)=O)NC(=O)[C@H](CC(N)=O)NC1=O)C(=O)N[C@@H](CO)C(=O)N[C@@H](CC(=O)O)C(=O)N1CCC[C@H]1C(=O)N[C@@H](CCCNC(=N)N)C(=O)N2` (H-GCCSDPRCNMNNPDYC-NH2; disulfide 2-8, 3-16), in assay [3], the concentration for half-maximal inhibition (IC50) is 0.347 µM. This compound came in with a pKi in assay [1] of 7.57. In addition, the Ki in assay [2] is greater than 100 µM.

On to `CSCC[C@@H]1NC(=O)[C@H](CC(N)=O)NC(=O)[C@@H]2CSSC[C@H](NC(=O)CN)C(=O)N[C@@H](CSSC[C@@H](C(=O)O)NC(=O)[C@H](Cc3ccc(O)cc3)NC(=O)[C@H](CC(=O)O)NC(=O)[C@@H]3CCCN3C(=O)[C@H](CC(N)=O)NC(=O)[C@H](CC(N)=O)NC1=O)C(=O)N[C@@H](CO)C(=O)N[C@@H](CC(=O)O)C(=O)N1CCC[C@H]1C(=O)N[C@@H](CCCNC(=N)N)C(=O)N2` (H-GCCSDPRCNMNNPDYC-OH; disulfide 2-8, 3-16), for which the IC50 in assay [3] is 1.35 µM. Further, the pKi in assay [1] amounted to 6. The Ki in assay [2] was greater than 100 µM.

Take `CSCC[C@@H]1NC(=O)[C@H](CC(N)=O)NC(=O)[C@@H]2CSSC[C@H](NC(=O)CN)C(=O)N[C@@H](CSSC[C@@H](C(N)=O)NC(=O)[C@H](Cc3ccc(OS(=O)(=O)O)cc3)NC(=O)[C@H](CC(=O)O)NC(=O)[C@@H]3CCCN3C(=O)[C@H](CC(N)=O)NC(=O)[C@H](CC(N)=O)NC1=O)C(=O)N[C@@H](CO)C(=O)N[C@@H](CC(=O)O)C(=O)N1CCC[C@H]1C(=O)N[C@@H](CCCNC(=N)N)C(=O)N2` (H-GCCSDPRCNMNNPD[sY]C-NH2; disulfide 2-8, 3-16): the IC50 in assay [3] is 0.0646 µM. This compound also gave a pKi in assay [1] of 8.38. The same compound had a Ki in assay [2] greater than 100 µM.

With `CSCC[C@@H]1NC(=O)[C@H](CC(N)=O)NC(=O)[C@@H]2CSSC[C@H](NC(=O)CN)C(=O)N[C@@H](CSSC[C@@H](C(=O)O)NC(=O)[C@H](Cc3ccc(OS(=O)(=O)O)cc3)NC(=O)[C@H](CC(=O)O)NC(=O)[C@@H]3CCCN3C(=O)[C@H](CC(N)=O)NC(=O)[C@H](CC(N)=O)NC1=O)C(=O)N[C@@H](CO)C(=O)N[C@@H](CC(=O)O)C(=O)N1CCC[C@H]1C(=O)N[C@@H](CCCNC(=N)N)C(=O)N2` (H-GCCSDPRCNMNNPD[sY]C-OH; disulfide 2-8, 3-16), the IC50 in assay [3] is 0.501 µM. This compound also had a pKi in assay [1] of 6.5. This compound also had a Ki in assay [2] greater than 100 µM.
